Measured values published in publication PMC6641930 (ACS Omega, 2017).
“And” between values parts separate entries of the source, which are not always exact repeats. Equal entries are not always repeated. Where two headings read alike, the source gives them in different places.

Tests used:
[1] = target: T1, TTR fibrils (Homo sapiens, UniProt P02766); settings: two separate binding events, cited from earlier work
[2] = target: T2, Aβ1-42 fibrils (Homo sapiens, UniProt P05067); assay: Fluorescence emission of probe bound to Aβ1-42 fibrils; format: binding; settings: PBS buffer pH 7.5; for Int: fold increase in fluorescence intensity upon binding to Aβ1-42 fibrils: 5 μM fibrils (monomer basis) + 1 μM probe, versus free probe; for λem2: emission maxima of probe bound to Aβ1-42 fibrils: 5 μM fibrils + 1 μM probe, excitation 330 nm
T2 sequence (P05067 672-713): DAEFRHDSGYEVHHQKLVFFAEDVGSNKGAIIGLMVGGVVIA
How it was run: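 Recombinant Aβ1-42 (extra N-terminal Met), solubilised in 6 M GuHCl and gel-filtered into PBS pH 7.5. […] Probe (1.0 μM, from DMSO stock) mixed with 5 μM fibrils or freshly dissolved monomer (monomer basis) in PBS pH 7.5. Emission spectra at 330 nm excitation, identical settings.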

[3] = target: T1, TTR fibrils; assay: Fluorescence emission of probe bound to TTR fibrils; format: binding; settings: 5 μM fibrils + 1 μM probe; pH 3.0; excitation 330 nm
How it was run: (§1)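 Fibrils made from pH 3.0 (TTR: purified WT TTR in 50 mM NaAc/100 mM NaCl; bovine insulin or hen lysozyme: 200 μM in 25 mM HCl pH 1.6 at 65 °C, then dialysed into NaAc/NaCl pH 3.0). 1.0 μM probe from DMSO stock mixed with 5 μM fibrils (monomer basis) in HOAc/NaAc pH 3.0. Excitation 330 nm, emission 350–600 nm. Fold increase taken relative to free probe in buffer.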

[4] = target: T3, insulin fibrils (Bos taurus, UniProt P01317); assay: Fluorescence emission of probe bound to insulin fibrils; format: binding, Bovine; settings: pH 3.0; for Int: fold increase in fluorescence intensity upon binding to insulin fibrils: 5 μM fibrils (monomer basis) + 1 μM probe, versus free probe; for λem2: emission maxima of probe bound to insulin fibrils: 5 μM fibrils + 1 μM probe, excitation 330 nm
T3 sequence (P01317 25-54 limits assumed): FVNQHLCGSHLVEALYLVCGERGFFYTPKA
T3 sequence (P01317 85-105 limits assumed): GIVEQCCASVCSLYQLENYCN
How it was run: as §1

[5] = target: T4, lysozyme fibrils (Gallus gallus, UniProt P00698); assay: Titration of lysozyme fibrils on a fixed probe concentration; format: binding, chicken
T4 sequence (P00698 19-147): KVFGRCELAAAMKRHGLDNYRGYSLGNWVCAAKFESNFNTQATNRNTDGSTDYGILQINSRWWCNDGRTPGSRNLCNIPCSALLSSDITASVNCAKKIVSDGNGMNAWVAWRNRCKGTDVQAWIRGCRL
How it was run: (§2)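 Fibrils (0–20 μM, monomer basis) are titrated onto fixed probe: 1 μM, or 0.5 μM for Aβ1-42 fibrils. Buffers are pH 3.0 for TTR, insulin and lysozyme, and PBS pH 7.5 for Aβ1-42 (10 μM, 37 °C, 24 h quiescent). Samples equilibrate 30 min at room temperature. Excitation 330 nm, emission 350–700 nm. Kd comes from a one-site nonlinear fit with fixed Bmax correcting for unbound probe. SD is from two independent binding series.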

[6] = target: native Aβ1-42 (Homo sapiens, UniProt P05067); assay: Fluorescence emission of probe with freshly dissolved native Aβ1-42; format: binding; settings: 5 μM native Aβ1-42 + 1 μM probe; PBS buffer
Sequence of native Aβ1-42 (P05067 672-713): as the sequence (P05067 672-713) above
How it was run: (§3)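 Probe (1.0 μM final, from DMSO stock) is read free in buffer or with 5 μM native protein (monomer basis). Buffers are HOAc/NaAc pH 3.0 or PBS pH 7.5. Aβ1-42 is recombinant with an extra N-terminal Met, freshly gel-filtered monomer in PBS pH 7.5. Spectra are recorded at 330 nm excitation, 350–600 nm emission, with identical instrument settings.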

[7] = target: T2, Aβ1-42 fibrils; assay: Titration of Aβ1-42 fibrils on a fixed probe concentration; format: binding
How it was run: as §2

[8] = Fluorescence lifetime; format: physicochemical; settings: A: degassed methanol, [probe] = 5 μM; for τ1: excitation 337 nm
How it was run: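 TCSPC decays of 5 μM probe in argon-degassed methanol, excited at 337 nm and monitored at each emission maximum at room temperature. Instrument response is determined with a fibril solution. Decays are fitted to a sum of exponentials, with fit quality judged by χ2, residual distribution and residual autocorrelation. Average lifetime is calculated from amplitudes and lifetimes. Lifetime uncertainty is within 10%.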

[9] = target: T1, TTR fibrils; assay: Titration of TTR fibrils on a fixed probe concentration; format: binding
How it was run: as §2

[10] = target: T4, lysozyme fibrils; assay: Fluorescence emission of probe bound to lysozyme fibrils; format: binding, chicken; settings: pH 3.0; for Int: fold increase in fluorescence intensity upon binding to lysozyme fibrils: 5 μM fibrils (monomer basis) + 1 μM probe, versus free probe; for λem2: emission maxima of probe bound to lysozyme fibrils: 5 μM fibrils + 1 μM probe, excitation 330 nm
How it was run: as §1

[11] = target: T2, Aβ1-42 fibrils; assay: Fluorescence lifetime; settings: for τavg (average fluorescence lifetime): B: bound to Aβ1-42 fibrils in PBS buffer pH 7.5, [probe] = 5 μM; for τavg (average fluorescence lifetime) / λem1 (emission wavelength of decay) / τ1: [fibrils] = 20 μM; for λem1 (emission wavelength of decay) / τ1: [probe] = 5 μM
How it was run: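 Time-correlated single photon counting on 5 μM probe with 20 μM Aβ1-42 fibrils (monomer basis) in PBS pH 7.5 at 25 °C, not degassed. Excitation 337 nm; decay recorded at the bound-probe emission maximum. Instrument response is measured with fibril solution. Multi-exponential fits are judged by χ2 and residuals. Uncertainty is within 10%.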

[12] = target: T3, insulin fibrils; assay: Titration of insulin fibrils on a fixed probe concentration; format: binding, Bovine
How it was run: as §2

[13] = UV-vis absorption and fluorescence spectra in methanol; format: physicochemical; settings: for λmax (em): excitation 330 nm, [probe] = 20 μM; for ε: four concentrations
How it was run: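 Absorption is read in methanol in a 1 cm quartz cuvette at room temperature, at 20 μM and at four concentrations (50–5 μM, or 10–2 μM for one probe) for ε. Fluorescence of 20 μM probe in methanol uses 330 nm excitation, 350–600 nm emission and 1 nm resolution.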

[14] = target: T5, native TTR (Homo sapiens, UniProt P02766); assay: Fluorescence emission of probe with native TTR; format: binding; settings: 5 μM native TTR + 1 μM probe; for emission peaks of probe bound to native TTR: excitation 330 nm; for fluorescence intensity increase upon binding to native TTR: versus probe in buffer
How it was run: as §3

[15] = Emission maximum of free probe in buffer; format: physicochemical; settings: HOAc/NaOAc buffer pH 3.0 or PBS buffer pH 7.5
How it was run: as §3

[16] = target: T5, native TTR; assay: Saturation binding of native TTR to probe
[17] = target: T3, insulin fibrils; settings: read-out: Kd of ThT binding to insulin fibrils; one binding site; cited from earlier work
[18] = cited from earlier work
[19] = target: T4, lysozyme fibrils; settings: two binding sites, cited from earlier work
[20] = read-out: Kd1, TTR fibrils (high-affinity binding site)
[21] = B: bound to Aβ1-42 fibrils in PBS buffer

| Int: fold increase in fluorescence intensity upon binding to Aβ1-42 fibrils [2] [fold] | λem2: emission maxima of probe bound to TTR fibrils [3] | Int: fold increase in fluorescence intensity upon binding to insulin fibrils [4] [fold] | λem2: emission maxima of probe bound to insulin fibrils [4] | Kd [5] [µM] | Kd [7] [µM] | α1 (normalized pre-exponential factor) [8] | λem1 (emission wavelength of decay) [8] [nm] | τavg (average fluorescence lifetime) [8] [ns] | Kd [9] [µM] | Int: fold increase in fluorescence intensity upon binding to lysozyme fibrils [10] [fold] | λem2: emission maxima of probe bound to lysozyme fibrils [10] [nm] | α1 (normalized pre-exponential factor) [11, 21] | α2 (normalized pre-exponential factor) [11, 21] | τ2 [11, 21] [ns] | τavg (average fluorescence lifetime) [11] | λem1 (emission wavelength of decay) [11, 21] [nm] | τ1 [11, 21] [ns] | Kd [12] [µM] | Compound | fluorescence / binding with freshly prepared native Aβ1-42 [6] | other results |
| --- | --- | --- | --- | --- | --- | --- | --- | --- | --- | --- | --- | --- | --- | --- | --- | --- | --- | --- | --- | --- | --- |
|  |  |  |  |  |  |  |  |  |  |  |  |  |  |  |  |  |  |  | Oc1ccc(/C=C/c2cccc3ccccc23)cc1O [Compound 1, (E)-4-(2-(naphthalen-1-yl)vinyl)benzene-1,2-diol] |  | Kd [1, 20]: 0.11 µM; Kd ([1]; read-out: Kd2, TTR fibrils): > 10 µM |
| 2.6 | 395 nm | 7.5 | 382 nm | 7 ± 1.6 | 4.3 ± 0.2 | 1 | 395 | <0.05 | 15.1 ± 0.9 | 3.8 | 382 | 0.86 | 0.14 | 2.31 | 1.3 ns and 1.33 ns | 410 | 0.28 | 8 ± 1.6 | Oc1ccc(/C=C/c2ccccc2)cc1O [Compound 2, (E)-4-Styrylbenzene-1,2-diol] | Neither 2, 4, or 5 fluoresced appreciably | λem2: emission maxima of probe bound to Aβ1-42 fibrils [2]: 384 nm; τ1 [8]: < 0.05 ns; Stokes shift [13]: 61 nm; λmax (abs) [13]: 325 nm; λmax (em) [13]: 386 nm; ε [13]: 25 038 L·M^–1 cm^–1 |
| 6.9 | 395 nm | 13.7 | 410 nm | 2.9 ± 0.2 | 2.2 ± 0.4 | 1 | 415 | 0.52 | 12.3 ± 1 | 13.1 | 410 | 0.54 | 0.46 | 1.65 | 1.5 ns and 1.45 ns | 420 | 0.23 | 4.5 ± 0.4 | Oc1ccc(/C=C/c2ccc3ccccc3c2)cc1O [Compound 3, (E)-4-(2-(naphthalen-2-yl)vinyl)benzene-1,2-diol] | showed some binding | λem2: emission maxima of probe bound to Aβ1-42 fibrils [2]: 408 nm; τ1 [8]: 0.52 ns; Stokes shift [13]: 86 nm; λmax (abs) [13]: 334 nm; λmax (em) [13]: 420 nm; ε [13]: 30 170 L·M^–1 cm^–1; Kd [1, 20]: 0.07 µM; Kd ([1]; read-out: Kd2, TTR fibrils): > 10 µM |
| 10.3 | 451 nm and 475 nm | 91.4 | 451 nm and 471 nm | 2.8 ± 0.4 | 1.6 ± 0.1 | 1 | 475 | 4.23 | 7.4 ± 0.5 | 37.5 | 451 | 0.38 | 0.62 | 6.06 | 5.7 ns and 5.73 ns | 460 | 0.64 | 3.7 ± 0.6 | Oc1ccc(/C=C/c2ccc3cc4ccccc4cc3c2)cc1O [Compound 4, (E)-4-(2-(anthracen-2-yl)vinyl)benzene-1,2-diol] | Neither 2, 4, or 5 fluoresced appreciably | τ1 [8]: 4.23 ns; emission peaks of probe bound to native TTR [14]: 449 nm and 476 nm; fluorescence intensity increase upon binding to native TTR [14]: about 6.1 fold; Stokes shift [13]: 148 nm; λmax (abs) [13]: 335 nm; λmax (em) [13]: 483 nm; ε [13]: 27 070 L·M^–1 cm^–1 |
|  |  |  |  |  |  |  |  |  |  |  |  |  |  |  |  |  |  |  | Cc1ccc2c(c1)sc(-c1ccc(N(C)C)cc1)[n+]2C [ThT, thioflavin T] |  | Kd [17]: 10.4 µM; average fluorescence lifetime t1/2 [18]: < 1 ns; Kd ([19]; read-out: Kd1 of ThT binding to lysozyme fibrils): 0.13 µM; Kd ([19]; read-out: Kd2 of ThT binding to lysozyme fibrils): 17.9 µM |

| Compound | Int: fold increase in fluorescence intensity upon binding to Aβ1-42 fibrils [2] [fold] | λem2: emission maxima of probe bound to TTR fibrils [3] | Int: fold increase in fluorescence intensity upon binding to insulin fibrils [4] [fold] | λem2: emission maxima of probe bound to insulin fibrils [4] | Kd [5] [µM] | Kd [7] [µM] | α1 (normalized pre-exponential factor) [8] | λem1 (emission wavelength of decay) [8] [nm] | τavg (average fluorescence lifetime) [8] [ns] | Kd [9] [µM] | Int: fold increase in fluorescence intensity upon binding to lysozyme fibrils [10] [fold] | λem2: emission maxima of probe bound to lysozyme fibrils [10] [nm] | α1 (normalized pre-exponential factor) [11, 21] | α2 (normalized pre-exponential factor) [11, 21] | τ2 [11, 21] [ns] | τavg (average fluorescence lifetime) [11] | λem1 (emission wavelength of decay) [11, 21] [nm] | τ1 [11, 21] [ns] | Kd [12] [µM] | fluorescence / binding with freshly prepared native Aβ1-42 [6] | other results |
| --- | --- | --- | --- | --- | --- | --- | --- | --- | --- | --- | --- | --- | --- | --- | --- | --- | --- | --- | --- | --- | --- |
| Oc1ccc(/C=C/c2cc3ccc4cccc5ccc(c2)c3c45)cc1O [Compound 5, (E)-4-(2-(pyren-2-yl)vinyl)benzene-1,2-diol] | 11.1 | 420 nm and 445 nm and 475 nm | 23.2 | 420 nm and 445 nm and 475 nm | 1.6 ± 0.3 | 1.3 ± 0.1 | 0.77 | 425 | 19.11 | 6 ± 0.3 | 8.9 | 420 | 0.11 | 0.42 | 8.89 | 29.8 ns and 29.76 ns | 430 | 0.83 | 2.3 ± 0.4 | Neither 2, 4, or 5 fluoresced appreciably | λem2: emission maxima of probe bound to Aβ1-42 fibrils [2]: ~421 nm; λem1: emission maxima of probes in buffer [15]: 420 nm; α2 (normalized pre-exponential factor) [8]: 0.23; τ2 [8]: 29.30 ns; Kd [16]: 0.2 ± 0.01 µM; α3 (normalized pre-exponential factor) [11, 21]: 0.47; τ3 [11, 21]: 34.70 ns; emission peaks of probe bound to native TTR [14]: 420 nm and 445 nm and 475 nm; fluorescence intensity increase upon binding to native TTR [14]: 15.8 fold; Stokes shift [13]: 78 nm; λmax (abs) [13]: 337 nm; λmax (em) [13]: 415 nm; ε [13]: 47 668 L·M^–1 cm^–1 |
